The target of data set [1] is T1, Replicase polyprotein 1ab (Severe acute respiratory syndrome coronavirus 2, UniProt P0DTD1). In words: Inhibition of full-length recombinant SARS-CoV-2 3CL protease expressed in Escherichia coli BL21 (DE3) cells using fluorogenic MCA-AVLQSGFR-Lys (Dnp)-Lys-NH2 substrate preincubated for 10 mins followed by substrate addition measured after 5 mins by FRET assay.
The target of another data set is Cathepsin B (Homo sapiens, UniProt P07858). Briefly: Inhibition of human Cathepsin B using Z-RR-AMC as substrate preincubated for 30 mins followed by substrate addition measured for 10 mins by FRET assay. An outline of the steps: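 Cathepsin B (0.25 units) with compound in 20 mM sodium acetate pH 5.5, 1 mM EDTA, 2 mM DTT, incubated 30 min at ambient temperature. Z-RR-AMC added at 1 μM final. Fluorescence (ex 340/em 440 nm) read every 1 min for 10 min. Rates relative to DMSO.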

Data set [2] has as its target T1, Replicase polyprotein 1ab. Briefly: Inhibition of SARS-CoV-2 PLpro using RLRGG-AMC substrate preincubated for 30 mins followed by substrate addition measured for 5 mins by fluorescence based assay. An outline of the steps:
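PLpro at 50 nM with serially diluted compound in 50 mM HEPES pH 7.5, 0.1 mg/mL BSA, incubated 30 min. RLRGG-AMC added to 20 μM final. Fluorescence (ex 360/em 460 nm) read every 1 min for 5 min. Rates compared with DMSO control.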

The target of data set [3] is T1, Replicase polyprotein 1ab. In words: Inhibition of full-length recombinant SARS-CoV-2 3CL protease expressed in Escherichia coli BL21 (DE3) cells using fluorogenic MCA-AVLQSGFR-Lys (Dnp)-Lys-NH2 substrate preincubated for 10 mins followed by substrate addition measured for 3.5 mins by FRET assay.
Data set [4] concerns the target T1, Replicase polyprotein 1ab. Briefly: Inhibition of full-length recombinant SARS-CoV-2 3CL protease expressed in Escherichia coli BL21 (DE3) cells using fluorogenic MCA-AVLQSGFR-Lys (Dnp)-Lys-NH2 substrate preincubated for 10 mins followed by substrate addition measured immediately by FRET assay. The essentials: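 FRET assay: 50 nM protease (final) in 50 mM Tris–HCl pH 7.3, 1 mM EDTA, with serially diluted compound. Compound–enzyme preincubation was 10 min in the standard assay, and 0, 5, 10 or 20 min in the time-dependence test. Substrate added at 10 μM final. Fluorescence (ex 320/em 405 nm) read every 35 s for 3.5 min. Initial rates normalised to DMSO control.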

In a further data set the target is Chymotrypsin (Homo sapiens, UniProt Q99895+P17538+P40313+Q6GPI1). Briefly: Inhibition of chymotrypsin (unknown origin) using N-succinyl-AAPF-AMC as substrate preincubated for 10 mins followed by substrate addition measured for 10 mins by fluorescence based assay. Format: protein assay. The essentials:
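Chymotrypsin at 5 nM final with serially diluted compound in PBS pH 7.4, incubated 10 min. N-succinyl-AAPF-AMC added at 10 μM final. Fluorescence (ex 380/em 460 nm) read every 1 min for 10 min. Rates relative to DMSO.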

The target of data set [5] is T1, Replicase polyprotein 1ab. In words: Inhibition of full-length recombinant SARS-CoV-2 3CL protease expressed in Escherichia coli BL21 (DE3) cells using fluorogenic MCA-AVLQSGFR-Lys (Dnp)-Lys-NH2 substrate preincubated for 10 mins followed by substrate addition measured after 10 mins by FRET assay.
Data set [6] concerns the target T1, Replicase polyprotein 1ab. Briefly: Binding affinity to CM5 chip-immobilised full-length recombinant SARS-CoV-2 3CL protease expressed in Escherichia coli BL21 (DE3) cells assessed as dissociation constant by SPR analysis. The essentials:
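SPR at 25 °C in HBS-EP (10 mM HEPES pH 7.4, 150 mM NaCl, 3.0 mM EDTA, 0.05% Tween-20) with 5% DMSO. Protease immobilised at 8000–10000 RU. Compounds were run as an eight-concentration series, with 240 s association and 200 s dissociation. Surface washed with 50% DMSO each cycle.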

A further data set addresses Procathepsin L (Homo sapiens, UniProt P07711). In words: Inhibition of human Cathepsin L using Z-VVR-AMC as substrate measured for 10 mins by fluorescence based assay.
The target in data set [7] is T1, Replicase polyprotein 1ab. Briefly: Inhibition of full-length recombinant SARS-CoV-2 3CL protease expressed in Escherichia coli BL21 (DE3) cells using fluorogenic MCA-AVLQSGFR-Lys (Dnp)-Lys-NH2 substrate preincubated for 10 mins followed by substrate addition measured after 20 mins by FRET assay.
In data set [8] the target is Replicase polyprotein 1ab (Severe acute respiratory syndrome coronavirus 2) (UniProt P0DTD1). In words: Binding affinity to full-length recombinant SARS-CoV-2 3CL protease expressed in Escherichia coli BL21 (DE3) cells assessed as Gibbs free energy change by MM-GBSA method.
The next data set has as its system SARS-CoV-2. Briefly: Antiviral activity against SARS-CoV-2 infected in African green monkey Vero E6 cells assessed as reduction in viral replication incubated for 24 hrs by qRT-PCR analysis. It counts as functional, organism-based. To be noted: Severe acute respiratory syndrome coronavirus 2, Vero C1008, 24 h. In general terms: Quantitative PCR measures a nucleic acid by following its amplification.

The subject of the next data set is Vero C1008. Briefly: Cytotoxicity against African green monkey Vero E6 cells incubated for 24 hrs by WST-8 assay. It counts as toxicity, cell-based. The settings on record: chlorocebus sabaeus, vero c1008, 24 h. An outline of the steps:
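Vero E6 cells grown in DMEM with 10% FBS at 37 °C, 5% CO₂. Compounds tested as 2-fold dilutions, 9 concentrations, in DMEM with 2% FBS, triplicate per concentration, for 24 h. WST-8 added and absorbance read at 450 nm after 0.5–1 h. Viability expressed relative to DMSO control.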
(Formazan colour is commonly taken as a measure of viable cells.)

Chain of Procathepsin L (P07711 whole entry): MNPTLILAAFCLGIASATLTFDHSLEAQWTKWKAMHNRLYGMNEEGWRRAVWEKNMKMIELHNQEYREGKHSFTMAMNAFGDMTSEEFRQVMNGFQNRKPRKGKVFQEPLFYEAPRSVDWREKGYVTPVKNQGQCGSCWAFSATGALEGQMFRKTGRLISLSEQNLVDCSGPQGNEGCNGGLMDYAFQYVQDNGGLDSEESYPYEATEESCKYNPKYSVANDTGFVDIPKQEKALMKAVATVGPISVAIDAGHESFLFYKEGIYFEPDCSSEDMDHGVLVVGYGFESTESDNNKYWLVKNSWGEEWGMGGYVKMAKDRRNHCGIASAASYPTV

In general, IC50 refers to the concentration needed to halve the response being measured. The term Kd denotes the free concentration of one partner at which half of the binding sites on the other are occupied at equilibrium, for simple one-to-one binding. On to `C/N=c1\nc(-c2ccccc2)n(-c2ccccc2)s1`, for which the IC50 is 302 nM in data set [1]; above 50000 nM on Cathepsin B; 655 nM in [2]; 193 nM in data set [3]; 409 nM in data set [4]; above 100000 nM against Chymotrypsin. In addition, the IC50 was 206 nM in data set [5], above 100000 nM against Procathepsin L and 191 nM in data set [7]. Moreover, the Kd in [6] turned out to be 798 nM. Besides, the deltaG in [8] is -13.9 kcal/mol.
By EC50 is commonly meant the concentration at which the effect is half-maximal. As a reminder, the CC50 is the concentration giving 50% cytotoxicity. Regarding `CCOc1ccc(-c2n/c(=N\C)sn2-c2ccc(F)cc2)cc1`, the half-maximal inhibitory concentration (IC50) in data set [3] turned out to be 462 nM. In addition, the EC50 with SARS-CoV-2 is 14800 nM. This compound also showed a half-maximal cytotoxic concentration (CC50) with Vero C1008 above 100000 nM.
On to `C/N=c1\nc(-c2ccc(OC)cc2)n(-c2ccc(F)cc2)s1`, for which the IC50 in [3] came out at 373 nM.
`c1ccc(-c2n/c(=N\C3CC3)sn2-c2ccccc2)cc1`: in data set [3], the IC50 is 143 nM.
Same read-out and setting: the value for `C/N=c1\nc(-c2ccccc2)n(-c2ccc(F)cc2)s1` was 124 nM.
As for `C/N=c1\nc(-c2ccc(F)cc2)n(-c2ccccc2)s1`, the IC50 on Cathepsin B was above 50000 nM; in [2], 448 nM; in data set [3] it was 118 nM; at Chymotrypsin, above 100000 nM; against Procathepsin L it was above 100000 nM. Also, the EC50 with SARS-CoV-2 is 7250 nM. This compound also displayed a CC50 in the data set on Vero C1008 above 100000 nM.
Consider `FC1(F)CC(/N=c2\nc(-c3ccccc3)n(-c3ccccc3)s2)C1`, for which the IC50 in [3] is 323 nM.
Consider `C/N=c1\nc(-c2ccc(OC)cc2)n(-c2cc(F)c(F)c(F)c2)s1`, for which, in data set [3], the IC50 worked out at 582 nM. Further, the EC50 in the data set with SARS-CoV-2 was 9340 nM. In the data set with Vero C1008, this compound gave a CC50 above 100000 nM.
Regarding `C/N=c1\nc(-c2ccc(OC)cc2)n(-c2ccccc2)s1`, in data set [3], the IC50 was found to be 165 nM.
The same measure, in the same setting: then `C/N=c1\nc(-c2ccc(Cl)cc2)n(-c2ccccc2)s1`, with 136 nM.
Consider `CN=C(S)N=C(Nc1ccccc1)c1ccccc1`, for which the IC50 in data set [3] came to 40000 nM. Moreover, the deltaG in data set [8] is -11.4 kcal/mol.

The values are drawn from ChEMBL document CHEMBL5346884, “Discovery, synthesis and mechanism study of 2,3,5-substituted [1,2,4]-thiadiazoles as covalent inhibitors targeting 3C-Like protease of SARS-CoV-2” (Eur J Med Chem, 2023).
